# Results as given in ChEMBL document CHEMBL1629657, “In vitro antimicrobial activity of a new cephalosporin, ceftaroline, and determination of quality control ranges for MIC testing” (2009).
# How the values were obtained:
# Format in all cases: functional
# Proteus mirabilis = experiment: Antimicrobial activity against Proteus mirabilis by broth microdilution method
# Outline: (§1)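 Clinical isolates were tested by CLSI broth microdilution in unsupplemented cation-adjusted Mueller-Hinton broth. The read-out was the MIC, reported as MIC90 (μg/ml) per species or phenotypic group. Ceftriaxone, levofloxacin and imipenem were run in parallel as comparators.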
# [1] = tested on: Stenotrophomonas maltophilia; experiment: Antimicrobial activity against Stenotrophomonas maltophilia by broth microdilution method; outline: as §1
# Enterobacter cloacae = experiment: Antimicrobial activity against ESBL-negative Enterobacter cloacae by broth microdilution method; outline: as §1
# Morganella morganii = experiment: Antimicrobial activity against Morganella morganii by broth microdilution method; outline: as §1
# Proteus vulgaris = experiment: Antimicrobial activity against Proteus vulgaris by broth microdilution method; outline: as §1
# Moraxella catarrhalis = experiment: Antimicrobial activity against Moraxella catarrhalis by broth microdilution method; outline: as §1
# Streptococcus agalactiae = experiment: Antimicrobial activity against Streptococcus agalactiae by broth microdilution method
# Outline: (§2)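 Streptococcal isolates were tested by CLSI broth microdilution in cation-adjusted Mueller-Hinton broth supplemented with 3% lysed horse blood. The read-out was the MIC, with MIC90 (μg/ml) reported per group. Ceftriaxone, levofloxacin and imipenem served as comparators.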
# [2] = fT>MIC Staphylococcus aureus infected mouse model for 1-log kill
# Serratia marcescens = experiment: Antimicrobial activity against Serratia marcescens by broth microdilution method; outline: as §1
# Streptococcus pneumoniae [3] = experiment: Antimicrobial activity against penicillin-resistant Streptococcus pneumoniae by broth microdilution method
# Outline: (§3)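 CLSI broth microdilution in cation-adjusted Mueller-Hinton broth with 3% lysed horse blood, against streptococcal clinical isolates of the stated phenotype. Ceftaroline was compared with ceftriaxone, levofloxacin and imipenem. Activity was expressed as MICs (MIC90 in μg/ml).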
# Staphylococcus aureus [4] = experiment: Antimicrobial activity against vancomycin-intermediate Staphylococcus aureus by broth microdilution method; outline: as §1
# Burkholderia cepacia = experiment: Antimicrobial activity against Burkholderia cepacia by broth microdilution method; outline: as §1
# Pseudomonas aeruginosa [5] = experiment: Antimicrobial activity against multidrug resistant Pseudomonas aeruginosa by broth microdilution method
# Outline: (§4)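 Isolates of the stated resistance phenotype were tested by CLSI broth microdilution in unsupplemented cation-adjusted Mueller-Hinton broth. Ceftaroline was compared with ceftriaxone, levofloxacin and imipenem. Activity was expressed as MICs (MIC90 in μg/ml).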
# Haemophilus influenzae [6] = experiment: Antimicrobial activity against beta-lactamase-negative ampicillin resistant Haemophilus influenzae by broth microdilution method
# Outline: (§5)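 CLSI broth microdilution in Haemophilus test medium (cation-adjusted Mueller-Hinton base) against clinical H. influenzae isolates of the stated phenotype. Ceftaroline was compared with ceftriaxone, levofloxacin and imipenem. Activity was expressed as MICs (MIC90 in μg/ml).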
# Staphylococcus [7] = experiment: Antimicrobial activity against methicillin-resistant coagulase-negative Staphylococcus by broth microdilution method; outline: as §4
# Klebsiella pneumoniae [8] = experiment: Antimicrobial activity against ESBL-negative Klebsiella pneumoniae by broth microdilution method; outline: as §1
# Enterococcus faecium [9] = experiment: Antimicrobial activity against vancomycin-susceptible Enterococcus faecium by broth microdilution method; outline: as §1
# Shigella sp. = experiment: Antimicrobial activity against Shigella spp. by broth microdilution method; outline: as §1
# Corynebacterium jeikeium = experiment: Antimicrobial activity against Corynebacterium jeikeium by broth microdilution method; outline: as §1
# Providencia rettgeri = experiment: Antimicrobial activity against Proteus rettgeri by broth microdilution method; outline: as §1
# Klebsiella pneumoniae [10] = experiment: Antimicrobial activity against ESBL-positive Klebsiella pneumoniae by broth microdilution method; outline: as §1
# Haemophilus influenzae [11] = experiment: Antimicrobial activity against beta-lactamase-positive Haemophilus influenzae by broth microdilution method
# Outline: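 H. influenzae isolates were tested by CLSI broth microdilution using Haemophilus test medium. The MIC was read and MIC90 (μg/ml) reported for the group. Ceftriaxone, levofloxacin and imipenem served as comparators.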
# Staphylococcus [12] = experiment: Antimicrobial activity against methicillin-susceptible coagulase-negative Staphylococcus by broth microdilution method; outline: as §1
# Enterococcus faecalis [13] = experiment: Antimicrobial activity against Enterococcus faecalis by broth microdilution method; outline: as §1
# Escherichia coli [14] = experiment: Antimicrobial activity against ESBL-positive Escherichia coli by broth microdilution method; outline: as §1
# Streptococcus viridans = experiment: Antimicrobial activity against Streptococcus viridans group clinical isolate by broth microdilution method; outline: as §2
# Listeria monocytogenes = experiment: Antimicrobial activity against Listeria monocytogenes by broth microdilution method; outline: as §1
# Escherichia coli [15] = experiment: Antimicrobial activity against ESBL-negative Escherichia coli by broth microdilution method; outline: as §1
# Enterococcus faecalis [16] = experiment: Antimicrobial activity against vancomycin-susceptible Enterococcus faecalis by broth microdilution method; outline: as §1
# Enterococcus faecium [17] = experiment: Antimicrobial activity against Enterococcus faecium by broth microdilution method; outline: as §1
# Haemophilus influenzae [18] = experiment: Antimicrobial activity against beta-lactamase-negative Haemophilus influenzae by broth microdilution method; outline: as §5
# [19] = fT>MIC Streptococcus pneumoniae infected mouse model for 1-log kill
# Streptococcus pneumoniae [20] = experiment: Antimicrobial activity against penicillin-intermediate Streptococcus pneumoniae by broth microdilution method; outline: as §3
# Staphylococcus aureus [21] = experiment: Antimicrobial activity against methicillin-resistant Staphylococcus aureus by broth microdilution method; outline: as §4
# Streptococcus pneumoniae [22] = experiment: Antimicrobial activity against levofloxacin-resistant Streptococcus pneumoniae by broth microdilution method; outline: as §3
# Salmonella sp. = experiment: Antimicrobial activity against Salmonella spp. by broth microdilution method; outline: as §1
# Streptococcus pneumoniae [23] = experiment: Antimicrobial activity against penicillin-susceptible Streptococcus pneumoniae by broth microdilution method; outline: as §2
# Streptococcus pyogenes [24] = experiment: Antimicrobial activity against macrolide-resistant Streptococcus pyogenes by broth microdilution method; outline: as §3
# Staphylococcus aureus [25] = experiment: Antimicrobial activity against methicillin-susceptible Staphylococcus aureus by broth microdilution method; outline: as §1
# Pseudomonas aeruginosa [26] = experiment: Antimicrobial activity against Pseudomonas aeruginosa by broth microdilution method; outline: as §1
# Streptococcus pyogenes [27] = experiment: Antimicrobial activity against macrolide-susceptible Streptococcus pyogenes by broth microdilution method; outline: as §3
# Staphylococcus aureus [28] = experiment: Antimicrobial activity against vancomycin-resistant Staphylococcus aureus by broth microdilution method; outline: as §4
# [29] = fT>MIC Enterobacteriaceae infected mouse model for 1-log kill
# Providencia stuartii = experiment: Antimicrobial activity against Proteus stuartii by broth microdilution method; outline: as §1
# Klebsiella aerogenes = experiment: Antimicrobial activity against ESBL-negative Enterobacter aerogenes by broth microdilution method; outline: as §1
smiles,measurement,setting,value
CCO/N=C(\C(=O)N[C@@H]1C(=O)N2C(C(=O)[O-])=C(Sc3nc(-c4cc[n+](C)cc4)cs3)CS[C@H]12)c1nsc(NP(=O)(O)O)n1 [CEFTAROLINE FOSAMIL],MIC50,Proteus mirabilis,0.06 µg/mL
same,MIC90,Proteus mirabilis,4 µg/mL
same,MIC50,[1],> 32 µg/mL
same,MIC90,[1],> 32 µg/mL
same,MIC50,Enterobacter cloacae,0.12 µg/mL
same,MIC90,Enterobacter cloacae,0.5 µg/mL
same,MIC50,Morganella morganii,> 32 µg/mL
same,MIC90,Morganella morganii,> 32 µg/mL
same,MIC50,Proteus vulgaris,16 µg/mL
same,MIC90,Proteus vulgaris,> 32 µg/mL
same,MIC50,Moraxella catarrhalis,0.12 µg/mL
same,MIC90,Moraxella catarrhalis,0.25 µg/mL
same,MIC,Streptococcus agalactiae,0.015 µg/mL
same,MIC50,Streptococcus agalactiae,0.015 µg/mL
same,MIC90,Streptococcus agalactiae,0.015 µg/mL
same,fT>MIC,[2],33%
same,MIC,Serratia marcescens,0.5 µg/mL
same,MIC50,Serratia marcescens,0.5 µg/mL
same,MIC90,Serratia marcescens,8 µg/mL
same,MIC50,Streptococcus pneumoniae [3],0.25 µg/mL
same,MIC90,Streptococcus pneumoniae [3],0.5 µg/mL
same,MIC50,Staphylococcus aureus [4],1 µg/mL
same,MIC90,Staphylococcus aureus [4],1 µg/mL
same,MIC50,Burkholderia cepacia,> 32 µg/mL
same,MIC90,Burkholderia cepacia,> 32 µg/mL
same,MIC50,Pseudomonas aeruginosa [5],16 µg/mL
same,MIC50,Haemophilus influenzae [6],0.12 µg/mL
same,MIC90,Haemophilus influenzae [6],0.25 µg/mL
same,MIC50,Staphylococcus [7],0.25 µg/mL
same,MIC90,Staphylococcus [7],0.5 µg/mL
same,MIC50,Klebsiella pneumoniae [8],0.06 µg/mL
same,MIC90,Klebsiella pneumoniae [8],0.25 µg/mL
same,MIC50,Enterococcus faecium [9],1 µg/mL
same,MIC90,Enterococcus faecium [9],16 µg/mL
same,MIC50,Shigella sp.,0.03 µg/mL
same,MIC90,Shigella sp.,0.12 µg/mL
same,MIC50,Corynebacterium jeikeium,> 32 µg/mL
same,MIC90,Corynebacterium jeikeium,> 32 µg/mL
same,MIC50,Providencia rettgeri,1 µg/mL
same,MIC90,Providencia rettgeri,4 µg/mL
same,MIC50,Klebsiella pneumoniae [10],32 µg/mL
same,MIC90,Klebsiella pneumoniae [10],> 32 µg/mL
same,MIC,Haemophilus influenzae [11],0.015 µg/mL
same,MIC50,Haemophilus influenzae [11],0.015 µg/mL
same,MIC90,Haemophilus influenzae [11],0.06 µg/mL
same,MIC50,Staphylococcus [12],0.06 µg/mL
same,MIC90,Staphylococcus [12],0.25 µg/mL
same,MIC50,Enterococcus faecalis [13],2 µg/mL
same,MIC90,Enterococcus faecalis [13],4 µg/mL
same,MIC50,Escherichia coli [14],> 32 µg/mL
same,MIC90,Escherichia coli [14],> 32 µg/mL
same,MIC,Streptococcus viridans,0.015 µg/mL
same,MIC50,Streptococcus viridans,0.015 µg/mL
same,MIC90,Streptococcus viridans,0.12 µg/mL
same,MIC50,Listeria monocytogenes,4 µg/mL
same,MIC90,Listeria monocytogenes,4 µg/mL
same,MIC50,Escherichia coli [15],0.06 µg/mL
same,MIC90,Escherichia coli [15],1 µg/mL
same,MIC,Enterococcus faecalis [16],1 µg/mL
same,MIC50,Enterococcus faecalis [16],1 µg/mL
same,MIC90,Enterococcus faecalis [16],4 µg/mL
same,MIC50,Enterococcus faecium [17],32 µg/mL
same,MIC90,Enterococcus faecium [17],> 32 µg/mL
same,MIC,Haemophilus influenzae [18],0.015 µg/mL
same,MIC50,Haemophilus influenzae [18],0.015 µg/mL
same,MIC90,Haemophilus influenzae [18],0.015 µg/mL
same,fT>MIC,[19],43%
same,MIC50,Streptococcus pneumoniae [20],0.03 µg/mL
same,MIC90,Streptococcus pneumoniae [20],0.06 µg/mL
same,MIC,Staphylococcus aureus [21],0.5 µg/mL
same,MIC50,Staphylococcus aureus [21],0.5 µg/mL
same,MIC90,Staphylococcus aureus [21],1 µg/mL
same,MIC50,Streptococcus pneumoniae [22],0.03 µg/mL
same,MIC90,Streptococcus pneumoniae [22],0.25 µg/mL
same,MIC50,Salmonella sp.,0.12 µg/mL
same,MIC90,Salmonella sp.,> 32 µg/mL
same,MIC,Streptococcus pneumoniae [23],0.015 µg/mL
same,MIC50,Streptococcus pneumoniae [23],0.015 µg/mL
same,MIC90,Streptococcus pneumoniae [23],0.015 µg/mL
same,MIC,Streptococcus pyogenes [24],0.015 µg/mL
same,MIC50,Streptococcus pyogenes [24],0.015 µg/mL
same,MIC90,Streptococcus pyogenes [24],0.015 µg/mL
same,MIC,Staphylococcus aureus [25],0.25 µg/mL
same,MIC50,Staphylococcus aureus [25],0.25 µg/mL
same,MIC90,Staphylococcus aureus [25],0.25 µg/mL
same,MIC50,Pseudomonas aeruginosa [26],16 µg/mL
same,MIC90,Pseudomonas aeruginosa [26],> 32 µg/mL
same,MIC,Streptococcus pyogenes [27],0.015 µg/mL
same,MIC50,Streptococcus pyogenes [27],0.015 µg/mL
same,MIC90,Streptococcus pyogenes [27],0.015 µg/mL
same,MIC,Staphylococcus aureus [28],0.5 µg/mL
same,fT>MIC,[29],41%
same,MIC50,Providencia stuartii,1 µg/mL
same,MIC90,Providencia stuartii,4 µg/mL
same,MIC50,Klebsiella aerogenes,0.12 µg/mL
same,MIC90,Klebsiella aerogenes,> 32 µg/mL
